Structures are written as SMILES. Activity calls are given as the source filed them. The calls are words filed in the database; no cut-off is given here.

Data set [1] in a line: Metabolic stability in mouse liver microsomes assessed as compound remaining at 0.5 uM incubated for 10 mins in presence of NADPH by UV absorbance based assay. The format is ADME, Microsome. The note with it: read-out: Stability.
Data set [2] has as its system CT26. Briefly: Antitumor activity against syngeneic mouse CT26 cells implanted in ip dosed Balb/cAnNHsd mouse assessed as tumor growth delay administered once a week for 4 weeks in presence of aPD1 antibody and measured twice weekly by digital caliper analysis. The note with it: dose 0.5-2.5 mg/kg. It counts as functional, organism-based. The method, boiled down:
(§1)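 Syngeneic CT-26 tumors in mice. The TLR7 agonist was given at 0.5 or 2.5 mg/kg weekly for 4 doses (QWx4). It was combined with anti-PD1 antibody at 10 mg/kg IP, every 4 days for 7 doses (Q4Dx7). Tumor growth was followed, including 27 days after compound dosing stopped.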

Data set [3] is described as follows: Clearance in nontumor bearing Balb/C mouse at 0.5 mg/kg. As to conditions: in vivo. The format is ADME, organism-based.
Data set [4] addresses T1, Cytochrome P450 1A2 (Homo sapiens, UniProt P05177).
T1 sequence (P05177 whole entry): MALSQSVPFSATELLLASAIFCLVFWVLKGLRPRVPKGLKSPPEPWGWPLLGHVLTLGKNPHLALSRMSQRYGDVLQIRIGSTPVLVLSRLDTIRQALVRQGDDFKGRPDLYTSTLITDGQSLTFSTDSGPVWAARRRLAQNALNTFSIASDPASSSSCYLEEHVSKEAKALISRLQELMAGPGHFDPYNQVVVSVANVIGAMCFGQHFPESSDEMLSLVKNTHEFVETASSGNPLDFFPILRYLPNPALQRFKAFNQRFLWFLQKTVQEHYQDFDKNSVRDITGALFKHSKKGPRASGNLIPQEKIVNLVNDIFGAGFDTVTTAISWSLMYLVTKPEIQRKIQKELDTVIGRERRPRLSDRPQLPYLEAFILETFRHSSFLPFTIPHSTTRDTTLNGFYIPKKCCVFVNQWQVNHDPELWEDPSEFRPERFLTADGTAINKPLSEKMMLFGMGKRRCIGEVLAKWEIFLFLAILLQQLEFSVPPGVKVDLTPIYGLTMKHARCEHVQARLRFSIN
Briefly: Inhibition of CYP1A2 (unknown origin). The format is ADME.

In data set [5] the target is T2, Cytochrome P450 3A4 (Homo sapiens, UniProt P08684). As to the kind of experiment: Inhibition of CYP3A4 (unknown origin) using BFC as substrate preincubated with compound followed by substrate addition at 30 mins. It counts as ADME.
T2 sequence (P08684 whole entry): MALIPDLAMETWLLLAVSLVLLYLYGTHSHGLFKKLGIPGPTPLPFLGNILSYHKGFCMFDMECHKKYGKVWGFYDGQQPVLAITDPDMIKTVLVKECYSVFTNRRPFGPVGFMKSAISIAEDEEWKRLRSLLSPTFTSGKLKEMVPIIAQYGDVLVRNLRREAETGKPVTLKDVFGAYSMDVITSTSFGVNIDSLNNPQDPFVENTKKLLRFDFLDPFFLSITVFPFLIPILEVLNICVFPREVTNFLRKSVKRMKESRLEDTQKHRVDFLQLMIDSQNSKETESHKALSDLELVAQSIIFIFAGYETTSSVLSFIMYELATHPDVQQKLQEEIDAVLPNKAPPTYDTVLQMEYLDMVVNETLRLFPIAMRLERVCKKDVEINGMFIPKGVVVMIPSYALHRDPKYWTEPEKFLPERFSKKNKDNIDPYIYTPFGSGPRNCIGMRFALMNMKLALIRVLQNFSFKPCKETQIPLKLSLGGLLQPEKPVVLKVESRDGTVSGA
The target in data set [6] is Cytochrome P450 2D6 (Homo sapiens, UniProt P10635). As to the kind of experiment: Inhibition of CYP2D6 (unknown origin). The format is ADME.
Cytochrome P450 2D6, sequence (P10635 whole entry): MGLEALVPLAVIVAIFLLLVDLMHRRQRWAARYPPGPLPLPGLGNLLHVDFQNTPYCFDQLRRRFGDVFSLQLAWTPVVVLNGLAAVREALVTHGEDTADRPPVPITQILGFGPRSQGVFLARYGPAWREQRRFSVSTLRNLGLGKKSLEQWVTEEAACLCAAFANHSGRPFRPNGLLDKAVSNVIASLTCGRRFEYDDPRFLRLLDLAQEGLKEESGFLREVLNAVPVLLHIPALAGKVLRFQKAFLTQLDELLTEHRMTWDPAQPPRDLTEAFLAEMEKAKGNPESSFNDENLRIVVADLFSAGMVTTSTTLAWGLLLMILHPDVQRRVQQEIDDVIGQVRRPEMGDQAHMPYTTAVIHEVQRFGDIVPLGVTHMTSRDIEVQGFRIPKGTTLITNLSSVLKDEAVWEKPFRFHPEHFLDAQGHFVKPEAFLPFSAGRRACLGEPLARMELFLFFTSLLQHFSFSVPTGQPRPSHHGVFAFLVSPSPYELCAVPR
Data set [7] deals with CT26. As to the kind of experiment: Antitumor activity against syngeneic mouse CT26 cells implanted in Balb/cAnNHsd mouse assessed as complete tumor regression with no relapse at 2.5 mg/kg, ip administered once a week for 4 weeks in presence of aPD1 antibody and measured twice weekly by digital caliper analysis. The format is functional, organism-based. The method, boiled down: as §1

Data set [8] deals with T2, Cytochrome P450 3A4. As to the kind of experiment: Inhibition of CYP3A4 (unknown origin) using BFC as substrate preincubated with compound followed by substrate addition at 5 mins. The format is ADME.
Data set [9] can be described thus: Cytotoxicity against PHA-activated T-cells (unknown origin) assessed as inhibition of IL-2 induced cell proliferation measured after 72 hrs by MTS assay. It counts as toxicity, cell-based.
For data set [10], the system named is Mus musculus. Briefly: Immunostimulatory activity in nontumor bearing Balb/C mouse assessed as increase in IFNalpha production in serum at 0.5 to 1 mg/kg, iv measured after 2 hrs by ELISA. It counts as functional, organism-based. The note with it: dose 0.5-1 mg/kg. The method, boiled down: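 Nontumor-bearing female Balb/C mice received a single 1 mg/kg dose. Serum IFNα was measured 2 h after administration, with N = 9 mice per group.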

The target of data set [11] is T3, Toll-like receptor 8 (Homo sapiens, UniProt Q9NR97).
T3 sequence (Q9NR97 whole entry): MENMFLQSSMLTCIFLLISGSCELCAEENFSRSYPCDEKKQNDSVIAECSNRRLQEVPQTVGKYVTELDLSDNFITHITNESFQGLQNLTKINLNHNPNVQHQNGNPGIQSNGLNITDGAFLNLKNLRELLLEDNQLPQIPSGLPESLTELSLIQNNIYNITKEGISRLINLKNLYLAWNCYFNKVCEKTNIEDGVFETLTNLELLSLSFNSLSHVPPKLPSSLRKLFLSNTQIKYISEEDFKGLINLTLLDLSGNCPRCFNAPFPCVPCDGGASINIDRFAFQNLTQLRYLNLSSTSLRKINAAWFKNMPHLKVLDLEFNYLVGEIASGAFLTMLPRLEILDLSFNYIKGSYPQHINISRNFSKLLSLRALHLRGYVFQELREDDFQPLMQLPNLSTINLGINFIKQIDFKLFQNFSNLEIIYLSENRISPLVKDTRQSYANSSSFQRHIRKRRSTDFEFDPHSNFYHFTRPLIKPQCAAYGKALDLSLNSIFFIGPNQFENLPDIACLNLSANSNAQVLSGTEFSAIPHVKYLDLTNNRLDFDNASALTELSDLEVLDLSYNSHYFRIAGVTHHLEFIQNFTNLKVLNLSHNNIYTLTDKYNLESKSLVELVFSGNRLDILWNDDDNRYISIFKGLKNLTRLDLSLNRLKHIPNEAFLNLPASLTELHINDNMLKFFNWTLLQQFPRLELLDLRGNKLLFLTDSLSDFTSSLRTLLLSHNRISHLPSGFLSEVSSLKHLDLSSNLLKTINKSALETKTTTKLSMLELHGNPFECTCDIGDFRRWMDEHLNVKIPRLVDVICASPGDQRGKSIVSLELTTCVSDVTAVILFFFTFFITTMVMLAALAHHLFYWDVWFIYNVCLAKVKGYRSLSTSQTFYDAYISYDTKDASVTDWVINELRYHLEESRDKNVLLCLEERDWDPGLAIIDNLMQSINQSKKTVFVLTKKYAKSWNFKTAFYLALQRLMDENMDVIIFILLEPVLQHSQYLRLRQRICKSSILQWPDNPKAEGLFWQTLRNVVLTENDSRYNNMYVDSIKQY
Briefly: Agonist activity at human TLR8.

In the case of `CCC[C@@H](CCO)Nc1nc(N)nc2cnn(Cc3ncc(C4CCN(C5CCOCC5)CC4)cc3OC)c12`, the remaining at 10 min, 0.5 µM in data set [1] was determined as 100%. The result in [2], in data set [7] and in data set [10] was Active. This compound yielded a clearance in data set [3] of 22 mL/min/kg. For the same compound, the half-maximal inhibitory concentration (IC50) in data set [4], in [5], in data set [6] and in data set [8] was above 20 µM each time. In addition, the IC50 at 72 h in data set [9] was above 25 µM. Also, the half-maximal effective concentration (EC50) in data set [11] is above 5 µM.
